Laboratory results reported in ChEMBL document CHEMBL5236592, “Induction of Ferroptosis in Glioblastoma and Ovarian Cancers by a New Pyrrole Tubulin Assembly Inhibitor” (J Med Chem, 2022).
Calls of active or inactive are those of the source. No cut-off for these calls is given here.

Experiments:
[1] = Selectivity index, ratio of IC50 for cytotoxicity against human U-87 MG cells to IC50 for cytotoxicity against human OVCAR-3 cells; type: toxicity, cell-based; conditions: U-87 MG cells versus OVCAR-3 cells, read-out: Ratio IC50
U-87MG ATCC [2] = assay: Induction of ferroptosis-mediated antitumor activity against human U-87 MG cells xenografted in BALB/C nu/nu mouse assessed as increase in […] level in tumor at 25 mg/kg, ip administered every 2 days for 40 days by biochemical analysis; type: functional, organism-based; conditions: time 40.0 day
Method in brief: (§1)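 U-87 MG or SKOV-3 sc xenografts (1 × 10^8 cells/mL) in female BALB/c nu/nu mice, 4 per group. Given 25 mg/kg ip in 100 μL every 2 days, or saline. Tumors harvested on day 40 and assayed for LPO, MDA, lactic acid, total glutathione (GSH + GSSG), ATP and Fe2+.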

U-87MG ATCC [3] = assay: Induction of ferroptosis-mediated antitumor activity against human U-87 MG cells xenografted in BALB/C nu/nu mouse assessed as increase in malondialdehyde level in tumor at 25 mg/kg, ip administered every 2 days for 40 days by biochemical analysis; type: functional, organism-based; conditions: time 40.0 day; method in brief: as §1
SK-OV-3 [4] = assay: Induction of ferroptosis-mediated antitumor activity against human SK-OV-3 cells xenografted in BALB/C nu/nu mouse assessed as increase in […] level in tumor at 25 mg/kg, ip administered every 2 days for 40 days by biochemical analysis; type: functional, organism-based; conditions: time 40.0 day; method in brief: as §1
SK-OV-3 [5] = assay: Induction of ferroptosis-mediated antitumor activity against human SK-OV-3 cells xenografted in BALB/C nu/nu mouse assessed as increase in malondialdehyde level in tumor at 25 mg/kg, ip administered every 2 days for 40 days by biochemical analysis; type: functional, organism-based; conditions: time 40.0 day; method in brief: as §1
SK-OV-3 [6] = assay: Induction of ferroptosis-mediated antitumor activity against human SK-OV-3 cells xenografted in BALB/C nu/nu mouse assessed as reduction in ATP level in tumor at 25 mg/kg, ip administered every 2 days for 40 days by biochemical analysis; type: functional, organism-based; conditions: time 40.0 day; method in brief: as §1
U-87MG ATCC [7] = assay: Induction of ferroptosis-mediated antitumor activity against human U-87 MG cells xenografted in BALB/C nu/nu mouse assessed as reduction in total glutathione level in tumor at 25 mg/kg, ip administered every 2 days for 40 days by biochemical analysis; type: functional, organism-based; conditions: time 40.0 day; method in brief: as §1
U-87MG ATCC [8] = assay: Induction of ferroptosis-mediated antitumor activity against human U-87 MG cells xenografted in BALB/C nu/nu mouse assessed as reduction in ATP level in tumor at 25 mg/kg, ip administered every 2 days for 40 days by biochemical analysis; type: functional, organism-based; conditions: time 40.0 day; method in brief: as §1
Mus musculus [9] = assay: Upregulation of Fancd2 mRNA expression in tumor of BALB/C nu/nu mouse xenografted with human U-87 MG cells at 25 mg/kg, ip administered every 2 days for 40 days by qPCR analysis; type: functional, organism-based; conditions: time 40.0 day
Method in brief: (§2)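 Female BALB/c nu/nu mice bearing sc U-87 MG or SKOV-3 xenografts were dosed ip at 25 mg/kg (100 μL) every 2 days, or given saline, and tumors were taken at day 40. RNA was extracted from about 20 mg of tissue. qPCR ran 40 cycles (95 °C 15 min; 94 °C 20 s; 60 °C 34 s) on a 69-gene panel. Fold change was by 2^–ΔΔCt, with ≥1.5 counted as increased.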

Mus musculus [10] = assay: Upregulation of Htra2 mRNA expression in tumor of BALB/C nu/nu mouse xenografted with human U-87 MG cells at 25 mg/kg, ip administered every 2 days for 40 days by qPCR analysis; type: functional, organism-based; conditions: time 40.0 day
Method in brief: (§3)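 Female BALB/c nu/nu mice, 10 weeks old, 4 per group. Inoculated s.c. with 1 × 10^8 cells/mL of log-phase U-87 MG or SKOV-3 cells. Dosed i.p. with 100 μL at 25 mg/kg every 2 days; controls got 100 μL saline. Tumors harvested on day 40. RNA extracted from about 20 mg of tissue. qPCR panel of 69 genes, 40 cycles (94 °C 20 s, 60 °C 34 s). Analysed by 2–ΔΔCt; fold ≥1.5 taken as increased.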

Mus musculus [11] = assay: Upregulation of Cs mRNA expression in tumor of BALB/C nu/nu mouse xenografted with human U-87 MG cells at 25 mg/kg, ip administered every 2 days for 40 days by qPCR analysis; type: functional, organism-based; conditions: time 40.0 day; method in brief: as §2
Mus musculus [12] = assay: Upregulation of Cars mRNA expression in tumor of BALB/C nu/nu mouse xenografted with human U-87 MG cells at 25 mg/kg, ip administered every 2 days for 40 days by qPCR analysis; type: functional, organism-based; conditions: time 40.0 day; method in brief: as §2
Mus musculus [13] = assay: Upregulation of TFRC mRNA expression in tumor of BALB/C nu/nu mouse xenografted with human SK-OV-3 cells at 25 mg/kg, ip administered every 2 days for 40 days by qPCR analysis; type: functional, organism-based; conditions: time 40.0 day; method in brief: as §3
Mus musculus [14] = assay: Upregulation of Cpx mRNA expression in tumor of BALB/C nu/nu mouse xenografted with human SK-OV-3 cells at 25 mg/kg, ip administered every 2 days for 40 days by qPCR analysis; type: functional, organism-based; conditions: time 40.0 day; method in brief: as §2
Mus musculus [15] = assay: Upregulation of Akr1c1 mRNA expression in tumor of BALB/C nu/nu mouse xenografted with human SK-OV-3 cells at 25 mg/kg, ip administered every 2 days for 40 days by qPCR analysis; type: functional, organism-based; conditions: time 40.0 day; method in brief: as §2
Mus musculus [16] = assay: Upregulation of Nf22l2 mRNA expression in tumor of BALB/C nu/nu mouse xenografted with human SK-OV-3 cells at 25 mg/kg, ip administered every 2 days for 40 days by qPCR analysis; type: functional, organism-based; conditions: time 40.0 day; method in brief: as §3
U-87MG ATCC [17] = assay: Antitumor activity against human U-87 MG cells xenografted in BALB/C nu/nu mouse assessed as reduction in CD31 expression in tumor at 25 mg/kg, ip administered every 2 days for 40 days by immunofluoresence staining based assay; type: functional, organism-based; conditions: time 40.0 day
Method in brief: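 Female BALB/c nu/nu mice, 10 weeks old, 4 per group. Received subcutaneous U-87 MG or SKOV-3 cells (1 × 10^8 cells/mL, harvested in log phase). Dosed ip with 100 μL at 25 mg/kg every 2 days; controls got 100 μL saline on the same schedule. Sacrificed at 40 days; tumors weighed, volume = ab²/2. Tumor sections (6 μm, paraffin) stained by immunofluorescence for Ki67 or CD31 with Alexa Fluor 488 secondary.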

SK-OV-3 [18] = assay: Induction of ferroptosis-mediated antitumor activity against human SK-OV-3 cells xenografted in BALB/C nu/nu mouse assessed as reduction in FTH1 protein expression in tumor at 25 mg/kg, ip administered every 2 days for 40 days by immunofluoresence staining based assay; type: functional, organism-based; conditions: time 40.0 day
Method in brief: (§4)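 Xenografts of U-87 MG or SKOV-3 (1 × 10^8 cells/mL, sc) in female BALB/c nu/nu mice, 4 per group. Treated ip at 25 mg/kg in 100 μL every 2 days versus saline, tumors collected at day 40. Paraffin sections (6 μm) were blocked at 37 °C for 30 min, then incubated with rabbit anti-GPX4 or anti-FTH1 and then Alexa Fluor 488 anti-rabbit, each for 45 min at 37 °C.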

U-87MG ATCC [19] = assay: Induction of ferroptosis-mediated antitumor activity against human U-87 MG cells xenografted in BALB/C nu/nu mouse assessed as reduction in FTH1 protein expression in tumor at 25 mg/kg, ip administered every 2 days for 40 days by immunofluoresence staining based assay; type: functional, organism-based; conditions: time 40.0 day; method in brief: as §4

Compound: COc1cc(C(=O)c2cn(-c3ncccn3)cc2-c2ccco2)cc(OC)c1OC
- selectivity ratio [1]: 3.5
- Activity (U-87MG ATCC [2]): Active
- Activity (U-87MG ATCC [3]): Active
- Activity (SK-OV-3 [4]): Active
- Activity (SK-OV-3 [5]): Active
- Activity (SK-OV-3 [6]): Active
- Activity (U-87MG ATCC [7]): Active
- Activity (U-87MG ATCC [8]): Active
- Activity (Mus musculus [9]): Active
- Activity (Mus musculus [10]): Active
- Activity (Mus musculus [11]): Active
- Activity (Mus musculus [12]): Active
- Activity (Mus musculus [13]): Active
- Activity (Mus musculus [14]): Active
- Activity (Mus musculus [15]): Active
- Activity (Mus musculus [16]): Active
- Activity (U-87MG ATCC [17]): Active
- Activity (SK-OV-3 [18]): Active
- Activity (U-87MG ATCC [19]): Active
